Screens from PubChem BioAssay.
Rows were chosen to be rich in hits. Some 2.5% of all compounds tested hit in one or more screens of this group.
SENP8 block-1: SENP8 (human) protease inhibition. recombinant SENP8, Nedd8 substrate fluorescence. inhibition, % at 20 µM. 360,000 compounds, 0.64% hits; in the data active means inhibition mostly above about 40%, no sharp cut-off; inactive means mostly below about 27%
SENP7 inh: blocks the human protease SENP7. 330,000 compounds, 1.5% hits. inhibition, % at 5 µM. recombinant SENP7, Z-RLRGG-aminoluciferin luminescence, 40 min;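 active means inhibition above about 50% at the single test dose, limit read from the data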;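 further: plate controls were DMSO with enzyme for no effect and no enzyme buffer wells for full effect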
SENP8 block-2: SENP8 protease inhibition. Q96LD8. purified SENP8, Z-RLRGG-aminoluciferin cleavage, luminescence. inhibition, % at 10 µM. 330,000 compounds, 1.2% hits; in the data active means inhibition above about 50%
SENP1 FRET inh: inhibitors of human SENP1 SUMO protease catalytic domain; Q9P0U3; 360,000 compounds, 0.21% hits; recombinant SENP1 catalytic domain, CyPet-SUMO1-YPet FRET cleavage; inhibition, % at 10 µM; AID 624204;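 active means inhibition at least 30% at 10 µM, raw YFP signal under a set limit, fluorescence ratio 0.5 to 1.5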;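 further: 0% = enzyme with DMSO and 100% = no enzyme wells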
Target sequence (Q9P0U3 419-644 limits assumed): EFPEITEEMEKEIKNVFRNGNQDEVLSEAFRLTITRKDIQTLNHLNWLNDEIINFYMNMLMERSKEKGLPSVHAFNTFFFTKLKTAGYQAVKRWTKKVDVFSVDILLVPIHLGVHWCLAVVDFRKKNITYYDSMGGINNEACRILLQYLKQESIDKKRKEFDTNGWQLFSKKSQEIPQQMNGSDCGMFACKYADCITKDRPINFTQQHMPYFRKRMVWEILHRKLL
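Test system: hSENP1 catalytic domain, recombinant; Amount: 20 pM final SENP1 enzyme; Medium: Tris pH 8 buffer plus EDTA, NaCl, BME, BSA, NP40, catalase; Schedule: 50 min enzyme reaction, room temperature, light-protected; Technique: FRET fluorescence in CFP and YFP emission channels; Controls: no-enzyme wells low, DMSO-plus-enzyme wells high control.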
SENP6 inh: blocks the human protease SENP6; Recombinant SENP6 catalytic domain, aminoluciferin luminescence; inhibition, % at 10 µM; 330,000 compounds, 1.8% hits; AID 2599;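 active means inhibition above about 50% at the single tested dose, limit read from the data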;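 further: plate controls were DMSO wells with enzyme for no effect and DMSO wells lacking enzyme for full effect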
* marks the source's active call; other numbers are inactive results; i = inactive; / = no result given.

SMILES	SENP8 block-1	SENP7 inh	SENP8 block-2	SENP1 FRET inh	SENP6 inh
COC1C=CC=C(C)C(=O)NC2=CC(=O)C(N)=C(CC(C)CC(OC)C(O)C(C)C=C(C)C1OC(N)=O)C2=O (stereo not given)	57*	/	/	1	/
O=C(O)c1ccc(NC2=C(n3nnc4ccccc43)C(=O)c3ccccc3C2=O)cc1	55*	34	46	3	-2
O=C(N/N=C/c1c[nH]c2ccccc12)c1sc2ccccc2c1Cl	9	36	52*	27	65*
O=c1c2ccccc2cnn1CCOc1ccccc1	8	93*	92*	-1	92*
CCN1/C(=C/c2ccc3cc(C)cc(C)c3[n+]2CC)Sc2cc(C)ccc21	23*	/	/	74	/
N=C1/C(=C\c2ccc(-c3cc(Cl)cc(Cl)c3)o2)C(=O)N=C2SC=C(c3ccccc3)N12	5	2	8	18	21
C=CCN1C(=O)/C(=C/c2ccc(OC(C)=O)c(OCC)c2[N+](=O)[O-])SC1=S	65*	/	/	26	/
CC(=O)Nc1ccc(SCC(=O)Nc2cc(C)on2)cc1	13	1	-1	-1	2
Cc1cn([C@H]2C[C@H](O)[C@@H](/C=C/C(=O)NCCc3ccc4c(c3)OCO4)O2)c(=O)[nH]c1=O	20	/	/	-1	/
CCCCCCCCN1C(=O)[C@H](CC(=O)N2CCCCC2)C[C@@]2(C(=O)OC)CCCCC=C12	12	/	/	0	/
CCc1ccc(Nc2nnc(SCC(=O)NCCN3C(=O)CSC3=O)s2)cc1	1	43	23	2	52*
Cc1ccc(Nc2c([N+](=O)[O-])ccc3c2=NC2(CCCCC2)N=3)cc1	44*	0	7	6	23
N#Cc1c(N)sc(=S)c2c1CCN(Cc1ccccc1)C2	/	79*	96*	/	94*
CC(C)n1cnc2cc(NCc3nc4ccccc4n3C)ccc21	-10	47	25	-14	62*
Cc1ccc(-n2ncc3c(=O)n(CC(=O)N(C(C)C)C(C)C)cnc32)cc1	6	-4	-12	0	-1
Cn1nc(C(F)(F)F)c(-c2cccc(C(F)(F)F)c2)c1NC(=O)CSCC(=O)O	13	0	3	2	1
Cc1nn(-c2ccccc2)c(Cl)c1/C=N/Nc1nc2ccccc2[nH]1	9	85*	16	0	52*
Cc1ccc(Cl)cc1Nc1nc(-c2sc(NC(=O)c3ccccc3)nc2C)cs1	/	0	27	/	51*
COc1ccc(/C=C2/C(=O)N(c3ccccc3)N=C2C)cc1	91*	47	11	2	39
CN(C)c1ccc(C=c2c3cc([N+](=O)[O-])ccc3n3c2cc(-c2ccccc2)[n+]3C)cc1	51*	/	/	9	/
O=Cc1cc(N=Nc2cccc(C(=O)O)c2)ccc1O	23	98*	97*	11	95*
CC(C)c1cc(=O)[nH]c(N2CCN(Cc3ccc4c(c3)OCO4)CC2)n1	5	7	-7	2	-13
Oc1cc2c(cc1O)C1c3ccc(O)c(O)c3OCC1(O)C2 (stereo not given)	69*	10	2	-6	4
C=CCn1c(SCC(=O)Nc2cc(OC)c(NC(=O)c3ccco3)cc2OC)nnc1-c1ccncc1	-22	-4	-12	-2	-6
NC(N)=N/N=C/c1cc([N+](=O)[O-])ccc1O	27	-6	-5	2	-10
SMILES	SENP8 block-1	SENP7 inh	SENP8 block-2	SENP1 FRET inh	SENP6 inh
CCN(CC)S(=O)(=O)c1ccc(N=N/C(C(C)=O)=C(/C)O)cc1	35	-9	-7	-1	-17
COc1cc(OC)cc(C(=O)NCCCCc2ccccc2)c1	10	1	-6	0	-10
COc1cc(NC(=O)C2CC(c3ccccc3O)=NO2)cc(OC)c1OC (stereo not given)	12	/	/	1	/
CCCS(=O)(=O)NC(=O)C1(C)CCCN(C(=O)CSc2ccccc2)C1 (stereo not given)	19	/	/	3	/
Cc1ccc(C(C[N+](=O)[O-])Sc2ccc(N)cc2)cc1 (stereo not given)	20	14	4	4	-1
O=c1ccc2cc3c([nH]c4ccc(Br)cc43)oc-2c1O	101*	17	0	12	32
Cc1nccc(-c2cccc(N/N=C(\C#N)C(=O)c3ccccc3)c2)n1	38*	-1	3	0	5
COc1cccc(C(=O)NCC(=O)OCc2ccc(F)cc2Cl)c1	15	-4	-6	2	0
